Experiments:
[1] = molecular target: NAD(P)H dehydrogenase [quinone] 1 (Homo sapiens) (UniProt P15559); test: Activity at human recombinant NQO1 assessed as average rate of irreversible NADH oxidation after 30 to 40 mins by HPLC analysis
In short: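 Recombinant human NQO1 incubated with 50 µM quinone and 200 µM NADH in 25 mM Tris-HCl pH 7.4, 30–40 min at 22 °C. Reverse-phase C18 HPLC with methanol/10 mM potassium phosphate pH 6.0 gradient; NADH oxidation quantified at 340 nm. Average rate expressed as µmol NADH oxidized/min/mg NQO1.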

[2] = molecular target: NAD(P)H dehydrogenase [quinone] 1 (Homo sapiens) (UniProt P15559); test: Activity at human recombinant NQO1 assessed as initial rate of cytochrome c reduction during the first 0 to 30 s by spectrophotometry

Sequence of NAD(P)H dehydrogenase [quinone] 1 (Homo sapiens) (P15559 whole entry): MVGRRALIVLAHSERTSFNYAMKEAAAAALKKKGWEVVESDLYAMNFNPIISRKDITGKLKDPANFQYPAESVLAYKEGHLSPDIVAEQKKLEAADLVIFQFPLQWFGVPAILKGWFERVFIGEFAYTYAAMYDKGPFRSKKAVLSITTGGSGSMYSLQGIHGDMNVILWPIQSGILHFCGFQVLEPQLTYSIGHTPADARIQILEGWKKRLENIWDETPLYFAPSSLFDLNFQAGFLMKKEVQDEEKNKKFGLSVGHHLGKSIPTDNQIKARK

Row | SMILES | Activity [1] [µmol/min/mg] | Activity [2] [µmol/min/mg]
1 | COC1=CC(=O)c2sc(C=O)cc2C1=O | 27.4 | 897
2 | COC1=CC(=O)c2onc(C)c2C1=O | 27.6 | 290
3 | COC(=O)c1cc2c(s1)C(=O)C=C(OC)C2=O | 53.9 | 555
4 | COC1=CC(=O)c2sc(C)cc2C1=O | 5.51 | 553
5 | COC1=CC(=O)c2c(c(CO)c(C)n2C)C1=O | 1.25 | 
6 | COC1=CC(=O)c2oc(CO)c(C)c2C1=O | 80.8 | 1020
7 | COC1=CC(=O)c2c(c(CO)nn2C)C1=O | 38.1 | 247
8 | COC1=CC(=O)c2c(c(C)c(CO)n2C)C1=O | 2.49 | 
9 | COC1=CC(=O)c2sc(CO)c(C)c2C1=O |  | 468
10 | COC1=CC(=O)c2sc(COC(C)=O)cc2C1=O | 24.5 | 900
11 | COC1=CC(=O)c2c(c(C)nn2C)C1=O | 19.6 | 55.3
12 | COC1=CC(=O)c2oc(C)c(C(C)O)c2C1=O (stereo not given) | 87.9 | 585
13 | COC1=CC(=O)c2sc(CO)cc2C1=O | 63.8 | 927
14 | COC1=CC(=O)c2sc(C)c(CO)c2C1=O |  | 236
15 | CC1=CC(=O)c2ccccc2C1=O |  | 1220

Reference: ChEMBL document CHEMBL2384954, “Benzofuran-, benzothiophene-, indazole- and benzisoxazole-quinones: excellent substrates for NAD(P)H:quinone oxidoreductase 1” (Bioorg Med Chem, 2013)
